Source: ChEMBL document CHEMBL1128523, “Non-peptide fibrinogen receptor antagonists. 7. Design and synthesis of a potent, orally active fibrinogen receptor antagonist” (J Med Chem, 1995)
Where a SMILES comes first, the peptide text is derived from it. Bridges are numbered along the chain shown (N, C = ends).

Experiments:
Homo sapiens [1] = organism: Homo sapiens; assay: Concentration required to inhibit the rate of platelet aggregation by 50% was determined with human gel filtered platelets (GFP); assay type: functional
Procedure, shortened: (§1)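 Light-transmittance aggregometry at 37 °C on human gel-filtered platelets (2 × 10^8 platelets/mL) with 0.1 mg/mL human fibrinogen and 1 mM CaCl2; 10 μM ADP added last to start aggregation.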

Canis familiaris [2] = assay: Ex vivo antiplatelet activity was assessed following oral administration at a dose of 1 mg/kg to dogs in the presence of 10 uM of ADP and 1 uM of epinephrine at 1440 min; assay type: functional; settings: Canis lupus familiaris, 24 h
Procedure, shortened: (§2)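 Four conscious mongrel dogs in slings, single oral 1.0 mg/kg crystalline solid in gelatin capsules; citrated venous blood (3.8% citrate) taken at baseline and 20–1440 min. PRP aggregation to ADP or collagen, each with 1 μM epinephrine, as % inhibition vs baseline. Mean ± SEM, n = 4.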

Canis familiaris [3] = assay: Ex vivo antiplatelet activity was assessed following oral administration at a dose of 1 mg/kg to dogs in the presence of 10 uM of ADP and 1 uM of epinephrine at 20 min; assay type: functional; settings: Canis lupus familiaris; procedure, shortened: as §2
Canis familiaris [4] = assay: Ex vivo antiplatelet activity was assessed following oral administration at a dose of 1 mg/kg to dogs in the presence of 10 uM of collagen and 1 uM of epinephrine at 480 min; assay type: functional; settings: Canis lupus familiaris, 8 h; procedure, shortened: as §2
[5] = In vitro concentration required to inhibit the rate of chimp platelet aggregation (in platelet rich plasma) by 50% was determined in presence of 10 ug/mL of collagen; assay type: functional; settings: Pan troglodytes
Procedure, shortened: (§3)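 PRP from blood spun at 150g for 5 min, count set to 200 000 cells/mm3 with PPP; 300 μL held 3 min at 37 °C before agonist. Aggregation read as % change in light transmission, PPP = 100%; inhibition relative to baseline response. Mean ± SE, n = 3–7.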

[6] = In vitro concentration required to inhibit the rate of chimp platelet aggregation (in platelet rich plasma) by 50% was determined in presence of 20 uM of ADP; assay type: functional; settings: Pan troglodytes; procedure, shortened: as §3
Canis familiaris [7] = assay: Ex vivo antiplatelet activity was assessed following oral administration at a dose of 1 mg/kg to dogs in the presence of 10 uM of collagen and 1 uM of epinephrine at 40 min; assay type: functional; settings: Canis lupus familiaris; procedure, shortened: as §2
Canis familiaris [8] = assay: Ex vivo antiplatelet activity was assessed following oral administration at a dose of 1 mg/kg to dogs in the presence of 10 uM of collagen and 1 uM of epinephrine at 90 min; assay type: functional; settings: Canis lupus familiaris, 1.5 h; procedure, shortened: as §2
Canis familiaris [9] = assay: Ex vivo antiplatelet activity was assessed following oral administration at a dose of 1 mg/kg to dogs in the presence of 10 uM of ADP and 1 uM of epinephrine at 150 min; assay type: functional; settings: Canis lupus familiaris, 2.5 h; procedure, shortened: as §2
Canis familiaris [10] = assay: Ex vivo antiplatelet activity was assessed following oral administration at a dose of 1 mg/kg to dogs in the presence of […] and 1 uM of epinephrine at 1440 min; assay type: functional; settings: Canis lupus familiaris, 24 h; procedure, shortened: as §2
Canis familiaris [11] = assay: Ex vivo antiplatelet activity was assessed following oral administration at a dose of 1 mg/kg to dogs in the presence of […] and 1 uM of epinephrine at 200 min; assay type: functional; settings: Canis lupus familiaris; procedure, shortened: as §2
Canis familiaris [12] = assay: Ex vivo antiplatelet activity was assessed following oral administration at a dose of 1 mg/kg to dogs in the presence of 10 uM of ADP and 1 uM of epinephrine at 480 min; assay type: functional; settings: Canis lupus familiaris, 8 h; procedure, shortened: as §2
Canis familiaris [13] = assay: Ex vivo antiplatelet activity was assessed following oral administration at a dose of 1 mg/kg to dogs in the presence of 10 uM of ADP and 1 uM of epinephrine at 90 min; assay type: functional; settings: Canis lupus familiaris, 1.5 h; procedure, shortened: as §2
Canis familiaris [14] = assay: Ex vivo antiplatelet activity was assessed following oral administration at a dose of 1 mg/kg to dogs in the presence of 10 uM of ADP and 1 uM of epinephrine at 200 min; assay type: functional; settings: Canis lupus familiaris; procedure, shortened: as §2
Canis familiaris [15] = organism: Canis familiaris; assay: Whole blood platelet count was determined in 10e3/uL; assay type: functional, Canis lupus familiaris
Procedure, shortened: (§4)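 Dogs given 1.0 mg/kg orally by capsule (n = 4); 1 mL citrated venous blood per time point (baseline to 1440 min) counted on an automated hematology analyzer; reported as 10^3/μL and Δ% from baseline, mean ± SEM.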

Homo sapiens [16] = organism: Homo sapiens; assay: In vitro concentration required to inhibit the rate of human platelet aggregation (in platelet rich plasma) by 50% was determined in presence of 10 uM of epinephrine; assay type: functional; procedure, shortened: as §3
Canis familiaris [17] = assay: Ex vivo antiplatelet activity was assessed following oral administration at a dose of 1 mg/kg to dogs in the presence of […] and 1 uM of epinephrine at 250 min; assay type: functional; settings: Canis lupus familiaris; procedure, shortened: as §2
Canis familiaris [18] = assay: Ex vivo antiplatelet activity was assessed following oral administration at a dose of 1 mg/kg to dogs in the presence of 10 uM of ADP and 1 uM of epinephrine at 300 min; assay type: functional; settings: Canis lupus familiaris, 5 h; procedure, shortened: as §2
Canis familiaris [19] = assay: Ex vivo antiplatelet activity was assessed following oral administration at a dose of 1 mg/kg to dogs in the presence of 10 uM of ADP and 1 uM of epinephrine at 250 min; assay type: functional; settings: Canis lupus familiaris; procedure, shortened: as §2
Canis familiaris [20] = assay: Ex vivo antiplatelet activity was assessed following oral administration at a dose of 1 mg/kg to dogs in the presence of 10 uM of collagen and 1 uM of epinephrine at 350 min; assay type: functional; settings: Canis lupus familiaris; procedure, shortened: as §2
Homo sapiens [21] = organism: Homo sapiens; assay: In vitro concentration required to inhibit the rate of human platelet aggregation (in platelet rich plasma) by 50% was determined in presence of 10 ug/mL of collagen; assay type: functional; procedure, shortened: as §3
Canis familiaris [22] = organism: Canis familiaris; assay: In vitro concentration required to inhibit the rate of dog platelet aggregation (in platelet rich plasma) by 50% was determined in presence of 10 ug/mL of collagen and 1 uM of epinephrine; assay type: functional; settings: Canis lupus familiaris; procedure, shortened: as §3
Canis familiaris [23] = assay: Ex vivo antiplatelet activity was assessed following oral administration at a dose of 1 mg/kg to dogs in the presence of […] and 1 uM of epinephrine at 0 min; assay type: functional; settings: Canis lupus familiaris, 0 h; procedure, shortened: as §2
Homo sapiens [24] = organism: Homo sapiens; assay: Concentration required to inhibit platelet aggregation by 50%; assay type: functional; procedure, shortened: as §1
Canis familiaris [25] = assay: Ex vivo antiplatelet activity was assessed following oral administration at a dose of 1 mg/kg to dogs in the presence of […] and 1 uM of epinephrine at 70 min; assay type: functional; settings: Canis lupus familiaris; procedure, shortened: as §2
Canis familiaris [26] = assay: Ex vivo antiplatelet activity was assessed following oral administration at a dose of 1 mg/kg to dogs in the presence of […] and 1 uM of epinephrine at 300 min; assay type: functional; settings: Canis lupus familiaris, 5 h; procedure, shortened: as §2
Canis familiaris [27] = assay: Ex vivo antiplatelet activity was assessed following oral administration at a dose of 1 mg/kg to dogs in the presence of 10 uM of ADP and 1 uM of epinephrine at 0 min; assay type: functional; settings: Canis lupus familiaris, 0 h; procedure, shortened: as §2
Canis familiaris [28] = assay: Ex vivo antiplatelet activity was assessed following oral administration at a dose of 1 mg/kg to dogs in the presence of 10 uM of ADP and 1 uM of epinephrine at 70 min; assay type: functional; settings: Canis lupus familiaris; procedure, shortened: as §2
Canis familiaris [29] = assay: Ex vivo antiplatelet activity was assessed following oral administration at a dose of 1 mg/kg to dogs in the presence of 10 uM of ADP and 1 uM of epinephrine at 350 min; assay type: functional; settings: Canis lupus familiaris; procedure, shortened: as §2
Homo sapiens [30] = organism: Homo sapiens; assay: In vitro concentration required to inhibit the rate of human platelet aggregation (in platelet rich plasma) by 50% was determined in presence of 10 uM of ADP; assay type: functional; procedure, shortened: as §3
Canis familiaris [31] = organism: Canis familiaris; assay: Whole blood platelet count was determined as delta% from baseline; assay type: functional, Canis lupus familiaris; procedure, shortened: as §4
Homo sapiens [32] = organism: Homo sapiens; assay: In vitro concentration required to inhibit the rate of human platelet aggregation (in platelet rich plasma) by 50% was determined in presence of 0.5 U/mL of thrombin and 1 mM GPRP; assay type: functional; procedure, shortened: as §3
Canis familiaris [33] = assay: Ex vivo antiplatelet activity was assessed following oral administration at a dose of 1 mg/kg to dogs in the presence of […] and 1 uM of epinephrine at 20 min; assay type: functional; settings: Canis lupus familiaris; procedure, shortened: as §2
Canis familiaris [34] = assay: Ex vivo antiplatelet activity was assessed following oral administration at a dose of 1 mg/kg to dogs in the presence of […] and 1 uM of epinephrine at 150 min; assay type: functional; settings: Canis lupus familiaris, 2.5 h; procedure, shortened: as §2
Canis familiaris [35] = assay: Ex vivo antiplatelet activity was assessed following oral administration at a dose of 1 mg/kg to dogs in the presence of 10 uM of ADP and 1 uM of epinephrine at 40 min; assay type: functional; settings: Canis lupus familiaris; procedure, shortened: as §2
Canis familiaris [36] = organism: Canis familiaris; assay: In vitro concentration required to inhibit the rate of dog platelet aggregation (in platelet rich plasma) by 50% was determined in presence of 10 uM of ADP and 1 uM of epinephrine; assay type: functional; settings: Canis lupus familiaris; procedure, shortened: as §3

SMILES: O=C(O)CCNC(=O)CN1CCC[C@@H](CCC2CCNCC2)C1=O
- IC50 (Homo sapiens [1]): 83 nM

SMILES: O=C(O)CCNC(=O)CNC(=O)CCCC1CCNCC1
- IC50 (Homo sapiens [1]): 8400 nM

SMILES: C[C@@H](CC(=O)O)NC(=O)CN1CCC[C@@H](CCC2CCNCC2)C1=O
- IC50 (Homo sapiens [1]): 7800 nM

SMILES: C[C@H](CC(=O)O)NC(=O)CN1CCC[C@@H](CCC2CCNCC2)C1=O
- inhibition in vivo at 1 mg/kg (Canis familiaris [2]): 2%
- inhibition in vivo at 1 mg/kg (Canis familiaris [3]): 50%
- IC50 (Homo sapiens [1]): 32 nM
- inhibition in vivo at 1 mg/kg (Canis familiaris [4]): 31%
- IC50 [5]: 40 nM
- IC50 [6]: 42 nM
- inhibition in vivo at 1 mg/kg (Canis familiaris [7]): 79%
- inhibition in vivo at 1 mg/kg (Canis familiaris [8]): 75%
- inhibition in vivo at 1 mg/kg (Canis familiaris [9]): 96%
- inhibition in vivo at 1 mg/kg (Canis familiaris [10]): 3%
- inhibition in vivo at 1 mg/kg (Canis familiaris [11]): 78%
- inhibition in vivo at 1 mg/kg (Canis familiaris [12]): 63%
- inhibition in vivo at 1 mg/kg (Canis familiaris [13]): 96%
- inhibition in vivo at 1 mg/kg (Canis familiaris [14]): 94%
- Platelet count (Canis familiaris [15]): 322000 µL⁻¹
- IC50 (Homo sapiens [16]): 36 nM
- inhibition in vivo at 1 mg/kg (Canis familiaris [17]): 72%
- inhibition in vivo at 1 mg/kg (Canis familiaris [18]): 91%
- inhibition in vivo at 1 mg/kg (Canis familiaris [19]): 90%
- inhibition in vivo at 1 mg/kg (Canis familiaris [20]): 54%
- IC50 (Homo sapiens [21]): 67 nM
- IC50 (Canis familiaris [22]): 40 nM
- inhibition in vivo at 1 mg/kg (Canis familiaris [23]): 0%
- IC50 (Homo sapiens [24]): 32 nM
- inhibition in vivo at 1 mg/kg (Canis familiaris [25]): 79%
- inhibition in vivo at 1 mg/kg (Canis familiaris [26]): 67%
- inhibition in vivo at 1 mg/kg (Canis familiaris [27]): 0%
- inhibition in vivo at 1 mg/kg (Canis familiaris [28]): 93%
- inhibition in vivo at 1 mg/kg (Canis familiaris [29]): 81%
- IC50 (Homo sapiens [30]): 23 nM
- Delta (Canis familiaris [31]): -0.5% [middle of 10 runs]
- IC50 (Homo sapiens [32]): 27 nM
- inhibition in vivo at 1 mg/kg (Canis familiaris [33]): 48%
- inhibition in vivo at 1 mg/kg (Canis familiaris [34]): 94%
- inhibition in vivo at 1 mg/kg (Canis familiaris [35]): 86%
- IC50 (Canis familiaris [36]): 41 nM

SMILES: CC(=O)N[C@H]1CSSC[C@@H](C(=O)O)NC(=O)[C@H](CC(=O)O)NC(=O)CNC(=O)[C@H](CCCN=C(N)N)NC1=O (Ac-CRGDC-OH; disulfide 1-5)
- IC50 (Homo sapiens [1]): 680 nM
